According to publication PMC6061410 (Clinical Drug Investigation, 2018):

Assays:
[1] = system: healthy young subjects; assay: Safety and tolerability; assay type: in vivo, human
How it was run: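 Adverse events were recorded by system organ class and preferred term in 12 healthy young subjects. Each received single fasted 25-mg doses in the morning and evening, open-label crossover, washout ≥11 days. Baselines were the last measurements before the morning dose and before the evening dose.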

[2] = system: CYP3A4; conditions: cited from earlier work

In the case of C[C@@H](Oc1ccc(S(C)(=O)=O)cc1C(=O)N1C[C@@H]2C[C@]2(c2cc(C(F)(F)F)on2)C1)C(F)(F)F [BI 425809], the “changes in laboratory parameters, vital signs, 12-lead ECG, examinations, suicidality, oxygen saturation, VAS” value ([1]; part 2, single 25 mg doses) is reported as “No clinically relevant changes”, the “serious AEs” value ([1]; part 2, single 25 mg doses) is reported as “No serious AEs were reported” and the Dizziness ([1]; young, part 2, 25 mg QD) is reported as 0 (–) n (%). For the same molecule, the Eye disorders ([1]; young, part 2, 25 mg QD) was 0 (–) n (%), the Gastrointestinal disorders ([1]; young, part 2, 25 mg QD) was 0 (–) n (%) and the “General disorders and administration site conditions” value ([1]; young, part 2, 25 mg QD) was 0 n (%). The Headache ([1]; young, part 2, 25 mg QD) was 1 (8.3) n (%), the Infections and infestations ([1]; young, part 2, 25 mg QD) was 1 (8.3) n (%) and the Insomnia ([1]; young, part 2, 25 mg QD) was 0 (–) n (%). The “Musculoskeletal and connective tissue disorders” value ([1]; young, part 2, 25 mg QD) was 0 (–) n (%), the Nasopharyngitis ([1]; young, part 2, 25 mg QD) was 1 (8.3) n (%) and the Nervous system disorder ([1]; young, part 2, 25 mg QD) was 1 (8.3) n (%). For the same molecule, the Ocular discomfort ([1]; young, part 2, 25 mg QD) was 0 (–) n (%), the Psychiatric disorders ([1]; young, part 2, 25 mg QD) was 0 (–) n (%) and the “Subjects with AEs leading to study discontinuation” value ([1]; young, part 2, 25 mg QD) was 0 (–) n (%). The “Subjects with investigator-defined drug-related AEs” value ([1]; young, part 2, 25 mg QD) was 0 (–) n (%), the “Total with AEs” value ([1]; young, part 2, 25 mg QD) was 2 (16.7) n (%) and the Vision blurred ([1]; young, part 2, 25 mg QD) was 0 (–) n (%). The “role of CYP3A4 in metabolic pathway” value ([2]; drug–drug interaction study confirming in-vitro data) was “major component of the BI 425809 metabolic pathway”, the CYP3A4 induction ([2]; in-vitro and clinical studies) was “has the potential to induce CYP3A4 activity” and the metabolising enzyme ([2]; in-vitro and clinical studies) was “primarily metabolised by CYP3A4”.
